# Screening data from PubChem.
# A selection: hits, their analogues and other compounds. The true share with any hit is near 2.4%.
# HNF4A DNA FP = change in binding of human HNF4 alpha to DNA. P41235. HNF4a-FITC DNA binding, fluorescence polarization, 1 h. 0.3% of 360,000 active. activity change, % at 10 µM; in the data active = activity change above about 30%, passing the limit was not always enough
# TPT1 inh = inhibitors of Candida albicans tRNA 2'-phosphotransferase TPT1. recombinant caTPT1, FP RNA substrate dephosphorylation. inhibition, % at 5 µM. 0.81% of 300,000 active;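 active = inhibition above the mean of all tested compounds plus 3 SD, set per screening campaign, cut at about 24% in these data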;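 also: plate controls were DMSO alone for no effect and ferristatin control at 100 nM for full effect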
# Rpn11 inh = blocks the human proteasome subunit Rpn11; O00487; human 26S proteasome, Ub4-pepOG fluorescence polarization; 20S core pre-blocked with epoxomicin; inhibition, % at 20 µM; 0.59% of 360,000 active;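 active = inhibition at 20 µM, scaled to each plate's controls, above about 33%, limit read from the data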
# CSN deneddyl inh = inhibitors of human CSN-mediated cullin deneddylation. Q92905. inhibition, % at 12.5 µM. Purified CSN, SCF-Nedd8-OG deneddylation, fluorescence polarization. 0.38% of 360,000 active;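 active = pattern-corrected inhibition above about 35%, with an unprinted fluorescence ratio check between 0.5 and 1.5, limit read from the data, passing the limit was not always enough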;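 also: 0% = enzyme with substrate and 100% = substrate without enzyme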
# Target sequence (Q92905 whole entry, looked up, one chain of several): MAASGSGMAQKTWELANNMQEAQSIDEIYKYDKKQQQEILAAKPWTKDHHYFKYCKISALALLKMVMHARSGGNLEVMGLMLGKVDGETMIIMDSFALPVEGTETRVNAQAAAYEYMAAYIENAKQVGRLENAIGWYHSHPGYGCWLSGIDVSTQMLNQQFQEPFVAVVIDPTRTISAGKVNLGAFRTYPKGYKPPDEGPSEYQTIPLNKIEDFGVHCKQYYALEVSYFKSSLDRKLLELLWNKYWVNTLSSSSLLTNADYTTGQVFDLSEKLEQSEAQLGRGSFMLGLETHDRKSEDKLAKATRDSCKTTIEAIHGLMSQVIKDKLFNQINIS
#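 assay system = purified human Csn5 enzyme expressed in HEK293T cells | amount = 0.24 nM enzyme | buffer or medium = Tris/NaCl/DTT buffer, pH 7.5 | reagent = 10 nM SCFSkp2-Nedd8OG | compound = one concentration, 12.5 µM, 0.25% DMSO | times = 90 min reaction at room temperature | signal = FP | read-out basis = % inhibition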
# Neddylation inh = inhibitors of human cullin neddylation; P61081+Q13564; TR-FRET cullin neddylation, biochemical; inhibition, % at 25 µM; 0.58% of 360,000 active; AID 651699; in the data active = inhibition above about 36%
# Rin1 Abl inh = human Rin1-Abl interaction inhibition. P00519+Q13671. TR-FRET Rin1/Abl binding, biochemical. inhibition, % at 7.35 µM. 0.4% of 360,000 active; in the data active = inhibition above about 5%, passing the limit was not always enough
# HNF4a DNA conf = change in binding of human HNF4 alpha to DNA, retest; AID 1224897; activity change, % at 12.5 µM; HNF4A-FITC DNA binding, fluorescence polarization, 1 h; 99% of 210 active; shares compounds with HNF4A DNA FP; call rule not given here
# Starred values were filed as active, the others as inactive; / = no result shown.
SMILES,HNF4A DNA FP,TPT1 inh,Rpn11 inh,CSN deneddyl inh,Neddylation inh,Rin1 Abl inh,HNF4a DNA conf
N#CC1=C(N)N(c2ccc(F)cc2)C2=C(C1c1ccc(O)cc1)S(=O)(=O)CC2 (stereo not drawn),55*,/,/,43*,25,1,52*
COc1ccc(NC(=S)NCCCN2CCN(C3CCCCC3)CC2)cc1,3,1,-5,-3,-8,-5,/
COc1ccccc1NC(=O)CCC(=O)Nc1ccccc1OC,3,-2,8,-3,0,5,/
Cn1c(=O)c(=O)n(C)c2cc(S(=O)(=O)N3CCc4ccccc43)ccc21,43*,-1,27,12,-13,-3,47*
Cc1cc(Br)ccc1OCC(=O)NNC(=O)C(=O)Nc1ccccc1,1,1,-3,3,4,-2,/
O=C1N(c2ccccc2)C(c2ccc(Cl)cc2)N2CCCN12 (stereo not drawn),1,-1,-1,-6,0,2,/
COc1ccc2[nH]c3nc(SCC(=O)NNC(=O)c4ccc(OC)c(OC)c4)nnc3c2c1,0,0,-3,-2,-32,-4,/
CC1CCN(c2ccc3c(c2)S(=O)(=O)c2cccc(C(=O)NC[C@@H]4CCCO4)c2C3=O)CC1,54*,/,/,19,-95,-7,62*
O=[N+]([O-])c1cc([N+](=O)[O-])c2cc3ccccc3nc2c1,0,-1,12,6,-41,1,/
COc1ccc(CCNC(=O)c2cccn2C)cc1,3,1,-2,0,5,0,/
COC(=O)c1ccc(NC(=O)Cc2ccccc2)cc1,0,-4,-7,-2,8,-1,/
Cn1c(=O)c(Cc2ccccc2)c(O)c2ccccc21,0,0,7,6,32,-3,/
N#C/C(=C/C1=C(N2CCOCC2)C(=C/c2cccc([N+](=O)[O-])c2)/CC1)C(=O)Nc1ccccc1F,49*,/,35,53*,-24,0,65*
N#C/C(=C/c1ccc(-c2ccc([N+](=O)[O-])cc2)o1)c1nnc(N2CCOCC2)n1-c1ccccc1,48*,/,27,16,-41,3,38*
CC1CCN(c2ccc3c(c2)S(=O)(=O)c2cccc(C(=O)NC4CC4)c2C3=O)CC1,43*,/,31,18,-56,-7,36*
O=C(O)C(=Cc1ccccc1[N+](=O)[O-])c1ccc2c(c1)OCO2,-4,/,-8,0,-9,-2,/
Cc1ccc(S(=O)(=O)N(C)C)cc1NC(=O)C(C)OC(=O)CC1CC2CCC1C2 (stereo not drawn),-1,/,-5,3,7,0,/
N#C/C(=C\C1=C(N2CCOCC2)C(=C/c2cccc([N+](=O)[O-])c2)/CC1)C(=O)Nc1ccccc1F,54*,14,/,25,-26,2,56*
O=C(O)c1cccc2c1C(=O)c1ccc(N3CCCCC3)cc1S2(=O)=O,43*,/,/,14,-65,-3,43*
O=C(Cn1cc(C(F)(F)F)ccc1=O)N1CCc2ccccc2C1,2,/,-1,2,11,1,/
CCOC(=O)c1c(-c2ccc(OC)cc2)cn2ccccc12,0,-2,0,0,37,0,/
CCCCOc1cccc(C(=O)N(Cc2ccco2)C2CCS(=O)(=O)C2)c1 (stereo not drawn),1,0,0,-3,-2,0,/
COc1ccc2c(c1)C1=NN(/C(C)=C\C(C)=O)C(c3ccccc3)C1CC2 (stereo not drawn),40*,16,26,9,17,0,53*
C#CCOCCOCCOCCNc1nc(N2CCN(C(=O)CCCCCCCCCCNC(=O)[C@H](CCCCN)n3cc(CCO)nn3)CC2)nc(N2CCN(C(=O)CCCCCCCCCCNC(=O)[C@H](CCCCN)n3cc(CCCC(=O)O)nn3)CC2)n1,48*,-1,-15,6,-12,8,66*
CC(OC(=O)Cn1[nH]c(=O)c2ccccc2c1=O)C(=O)Nc1cccc(Cl)c1 (stereo not drawn),1,1,-2,3,5,-1,/
SMILES,HNF4A DNA FP,TPT1 inh,Rpn11 inh,CSN deneddyl inh,Neddylation inh,Rin1 Abl inh,HNF4a DNA conf
Cc1ccc(Nc2nc(Cl)c(C=O)s2)cc1Cl,44*,13,/,25,-50,-4,44*
COC(=O)c1cc(C(=O)c2cc(F)ccc2O)cn2c(=O)c3c(C)c(C)sc3nc12,68*,5,32,8,7,-2,66*
CC(C)=CCN1CCN(Cc2cn[nH]c2C2CCCCC2)CC1CCO (stereo not drawn),/,-6,/,/,/,/,/
C#CCOCCOCCOCCNc1nc(N2CCN(C(=O)C([C@@H](C)O)n3cc([C@@H](N)CCCCN)nn3)CC2)nc(N2CCN(C(=O)[C@H](CCCCN)n3cc([C@@H](N)[C@H](C)CC)nn3)CC2)n1 (stereo partly drawn),76*,/,13,85*,21,2,94*
Cc1cccc(NC(=O)c2sc3nc(-c4ccc(F)cc4)cn3c2C)n1,37*,24,/,36*,-189,-2,38*
N#Cc1cc(Oc2ccc3ccccc3c2)c(-n2nnc3ccccc32)cc1C#N,62*,1,1,-5,1,-2,36*
CC1=NN(c2ccccc2)C(=O)/C1=C\c1cn(-c2ccccc2)nc1C,-4,1,8,8,-4,-1,/
CCOc1ccc(-c2c(C(=O)N/N=C/c3ccc(OC(C)C)cc3)nnn2-c2nonc2N)cc1,0,-2,-2,-5,37,-3,/
C#CCOCCOCCOCCNc1nc(N2CCN(C(=O)[C@H](CCCCN)n3cc(CN)nn3)CC2)nc(N2CCN(C(=O)[C@H](CCC(=O)O)n3cc([C@@H](N)CCCCN)nn3)CC2)n1,92*,/,-2,100*,27,-1,123*
COc1c(O)cc2c(c1O)[C@@H]1O[C@H](CO)[C@@H](O)[C@H](O)[C@H]1OC2=O,-2,2,0,2,1,4,/
